Source: ChEMBL document CHEMBL4813998, “Structural simplification of evodiamine: Discovery of novel tetrahydro-β-carboline derivatives as potent antitumor agents” (Bioorg Med Chem Lett, 2021)
Activity calls are given as the source filed them. The rule behind the calls is not given here.

Experiments:
[1] = Antiproliferative activity against human A549 cells assessed as growth inhibition by CCK8 assay; assay type: functional, cell-based, Epithelial cell
[2] = Antiproliferative activity against human MDA-MB-231 cells assessed as growth inhibition by CCK8 assay; assay type: functional, cell-based, Epithelial cell
[3] = Antiproliferative activity against human HCT116 cells assessed as growth inhibition by CCK8 assay; assay type: functional, cell-based, Epithelial cell
[4] = target: DNA topoisomerase 2-alpha (Homo sapiens) (UniProt P11388); experiment: Inhibition of TOP2 (unknown origin) assessed as fractured DNA fragments using supercoiled plasmid DNA at 100 uM relative to etoposide
Sequence of DNA topoisomerase 2-alpha (Homo sapiens) (P11388 whole entry, the tested form may be a part): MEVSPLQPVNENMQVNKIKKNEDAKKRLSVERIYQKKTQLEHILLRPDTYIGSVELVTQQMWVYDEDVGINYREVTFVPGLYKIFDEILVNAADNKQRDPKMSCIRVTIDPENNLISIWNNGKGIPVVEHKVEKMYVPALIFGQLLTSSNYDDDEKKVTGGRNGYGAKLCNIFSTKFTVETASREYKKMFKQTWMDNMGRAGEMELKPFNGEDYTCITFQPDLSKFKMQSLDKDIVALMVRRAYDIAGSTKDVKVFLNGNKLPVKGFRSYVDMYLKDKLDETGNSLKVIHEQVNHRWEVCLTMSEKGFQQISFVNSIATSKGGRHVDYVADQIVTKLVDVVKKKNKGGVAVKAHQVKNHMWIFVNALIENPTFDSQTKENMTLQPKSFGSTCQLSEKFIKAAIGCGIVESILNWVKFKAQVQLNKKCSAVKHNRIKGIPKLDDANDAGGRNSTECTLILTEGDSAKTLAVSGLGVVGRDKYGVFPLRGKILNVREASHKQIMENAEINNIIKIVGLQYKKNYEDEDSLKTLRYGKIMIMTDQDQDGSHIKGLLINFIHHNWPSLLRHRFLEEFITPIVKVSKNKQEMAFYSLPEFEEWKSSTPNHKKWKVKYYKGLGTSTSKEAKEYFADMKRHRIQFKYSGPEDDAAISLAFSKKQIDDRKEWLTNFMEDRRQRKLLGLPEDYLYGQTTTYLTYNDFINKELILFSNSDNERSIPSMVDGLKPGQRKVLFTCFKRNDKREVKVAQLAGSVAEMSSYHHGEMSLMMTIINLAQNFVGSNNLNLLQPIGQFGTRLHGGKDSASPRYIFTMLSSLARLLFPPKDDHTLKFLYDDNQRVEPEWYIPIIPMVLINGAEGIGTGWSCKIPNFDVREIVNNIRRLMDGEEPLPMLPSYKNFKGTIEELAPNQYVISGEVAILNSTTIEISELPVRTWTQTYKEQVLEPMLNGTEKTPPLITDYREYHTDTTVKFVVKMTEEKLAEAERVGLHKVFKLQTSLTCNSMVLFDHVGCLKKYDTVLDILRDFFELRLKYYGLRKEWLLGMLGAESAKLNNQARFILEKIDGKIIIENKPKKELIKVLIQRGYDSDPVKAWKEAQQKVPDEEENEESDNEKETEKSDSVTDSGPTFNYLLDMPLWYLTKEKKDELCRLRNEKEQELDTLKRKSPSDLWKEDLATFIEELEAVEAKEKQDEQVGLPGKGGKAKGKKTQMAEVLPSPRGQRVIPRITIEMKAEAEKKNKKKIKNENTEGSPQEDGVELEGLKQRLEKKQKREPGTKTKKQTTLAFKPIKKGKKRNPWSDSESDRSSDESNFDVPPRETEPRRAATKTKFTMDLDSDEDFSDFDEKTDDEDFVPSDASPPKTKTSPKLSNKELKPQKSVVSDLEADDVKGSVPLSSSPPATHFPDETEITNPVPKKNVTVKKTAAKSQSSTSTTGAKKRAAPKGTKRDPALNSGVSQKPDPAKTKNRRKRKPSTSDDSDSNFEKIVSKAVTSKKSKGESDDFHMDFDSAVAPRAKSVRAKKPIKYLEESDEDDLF
Summary of the method: (§1)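 Purified Top2 was incubated with DNA and compounds at 250 μM and 100 μM. The read-out was the appearance of fractured DNA fragments, with etoposide as the positive control.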

[5] = target: DNA topoisomerase 2-alpha (Homo sapiens) (UniProt P11388); experiment: Inhibition of TOP2 (unknown origin) assessed as fractured DNA fragments using supercoiled plasmid DNA at 50 uM relative to etoposide
[6] = target: T1, DNA topoisomerase 1 (Homo sapiens) (UniProt P11387); experiment: Inhibition of TOP1 (unknown origin) assessed as decrease in relaxation of supercoiled DNA using supercoiled plasmid DNA at 100 uM relative to camptothecin
T1 sequence (whole entry): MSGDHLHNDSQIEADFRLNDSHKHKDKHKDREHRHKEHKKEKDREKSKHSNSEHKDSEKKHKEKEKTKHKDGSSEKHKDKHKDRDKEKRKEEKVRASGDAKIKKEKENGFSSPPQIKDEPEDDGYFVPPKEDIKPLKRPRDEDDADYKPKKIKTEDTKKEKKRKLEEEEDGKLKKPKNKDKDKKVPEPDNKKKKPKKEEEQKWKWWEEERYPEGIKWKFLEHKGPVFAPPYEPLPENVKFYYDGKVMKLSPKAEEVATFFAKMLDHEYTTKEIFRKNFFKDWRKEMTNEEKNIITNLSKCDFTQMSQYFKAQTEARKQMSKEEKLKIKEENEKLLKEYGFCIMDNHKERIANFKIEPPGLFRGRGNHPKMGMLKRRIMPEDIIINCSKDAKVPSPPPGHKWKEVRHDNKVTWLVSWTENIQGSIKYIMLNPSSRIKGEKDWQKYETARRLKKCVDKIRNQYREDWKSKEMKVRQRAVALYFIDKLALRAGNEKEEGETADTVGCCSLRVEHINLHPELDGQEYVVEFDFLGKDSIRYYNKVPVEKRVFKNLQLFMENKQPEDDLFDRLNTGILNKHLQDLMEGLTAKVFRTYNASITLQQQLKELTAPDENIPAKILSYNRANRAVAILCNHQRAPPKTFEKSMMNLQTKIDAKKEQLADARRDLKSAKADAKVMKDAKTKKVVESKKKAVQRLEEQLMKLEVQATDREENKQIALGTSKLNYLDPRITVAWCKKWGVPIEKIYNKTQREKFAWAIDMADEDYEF
Summary of the method: (§2)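 Top1-mediated relaxation of supercoiled DNA was tested with compounds at 500 μM and 100 μM. Camptothecin served as the positive control.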

[7] = target: DNA topoisomerase 2-alpha (Homo sapiens) (UniProt P11388); experiment: Inhibition of TOP2 (unknown origin) assessed as fractured DNA fragments using supercoiled plasmid DNA at 250 uM; summary of the method: as §1
[8] = target: T1, DNA topoisomerase 1 (Homo sapiens); experiment: Inhibition of TOP1 (unknown origin) assessed as decrease in relaxation of supercoiled DNA using supercoiled plasmid DNA at 500 uM relative to camptothecin; summary of the method: as §2
HCT-116 [9] = experiment: Induction of apoptosis in human HCT116 cells assessed as increase in bax protein expression at 0.03 to 1.5 uM after 24 hrs by Western blot analysis; assay type: functional, cell-based; conditions: dose 0.03-1.5 µM
Summary of the method: (§3)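 HCT116 cells were exposed to various concentrations for 24 h. Lysates were then probed by western blot for caspase-9, caspase-3, Bcl-2, Bax and cytochrome C.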

HCT-116 [10] = experiment: Induction of apoptosis in human HCT116 cells assessed as increase in caspase-9 expression after 24 hrs by Western blot analysis; assay type: functional, cell-based; conditions: dose 0.03-1.5 µM; summary of the method: as §3
HCT-116 [11] = experiment: Induction of apoptosis in human HCT116 cells assessed as decrease in Bcl-2 protein expression at 0.03 to 1.5 uM after 24 hrs by Western blot analysis; assay type: functional, cell-based; conditions: dose 0.03-1.5 µM; summary of the method: as §3
HCT-116 [12] = experiment: Antitumor activity against human HCT116 cells xenografted in nude mice assessed as tumor growth inhibition at 50 mg/kg/day, ip administered bid for 21 days relative to control; assay type: functional, organism-based; conditions: time 21.0 day
Summary of the method: (§4)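 HCT116 cells were inoculated into nude mice to form xenografts. Dosing was intraperitoneal at 50 mg/kg/day for 21 consecutive days. Evodiamine was given at the same dosage as the comparator. Tumor growth and body weight after implantation were tracked, and data are reported as mean ± SEM.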

HCT-116 [13] = experiment: Induction of apoptosis in human HCT116 cells assessed as increase in caspase-3 expression after 24 hrs by Western blot analysis; assay type: functional, cell-based; conditions: dose 0.03-1.5 µM; summary of the method: as §3
Mus musculus = experiment: Toxicity in nude mouse xenografted with human HCT116 cells assessed as body weight loss at 50 mg/kg/day, ip administered bid for 21 days; assay type: functional, organism-based; conditions: Epithelial cell, time 21.0 day; summary of the method: as §4
HCT-116 [14] = experiment: Induction of apoptosis in human HCT116 cells assessed as increase in cytochrome c expression after 24 hrs by Western blot analysis; assay type: functional, cell-based; conditions: dose 0.03-1.5 µM; summary of the method: as §3

Row | Structure (SMILES) | IC50 ([1]; Homo sapiens, Epithelial cell) [µM] | IC50 ([2]; Homo sapiens, Epithelial cell) [µM] | IC50 ([3]; Homo sapiens, Epithelial cell) [µM] | also measured
1 | COc1cccc(C(=O)N2CCc3c([nH]c4ccc(OC)cc34)C2c2ccccc2)c1 (stereo unspecified) | 12 | 3.01 | 5.13 | 
2 | CN1c2ccccc2C(=O)N2CCc3c([nH]c4ccccc34)[C@H]21 | > 100 | 49 | 19.6 | 
3 | COc1ccc2[nH]c3c(c2c1)CCN(C(=O)c1ccc(F)cc1)C3c1ccc(Cl)c(Cl)c1 (stereo unspecified) | 14.1 | 0.29 | 0.49 | inhibition [4]: Active; inhibition [5]: Active; inhibition [6]: Active; inhibition [7]: Active; inhibition [8]: Active
4 | COc1ccc2[nH]c3c(c2c1)CCN(C(=O)CCc1ccccc1)C3c1ccccc1 (stereo unspecified) | 7.91 | 0.57 | 0.36 | inhibition [4]: Active; inhibition [5]: Active; inhibition [6]: Active; inhibition [7]: Active; inhibition [8]: Active
5 | COc1ccc2[nH]c3c(c2c1)CCN(C(=O)c1ccccc1)C3c1ccc(Br)cc1 (stereo unspecified) | 2.09 | 18.8 | 3.62 | 
6 | COc1ccc2[nH]c3c(c2c1)CCN(C(=O)CCc1ccc(F)cc1)C3c1ccccc1 (stereo unspecified) | 3.8 | 0.34 | 0.72 | inhibition [4]: Active; inhibition [5]: Active; inhibition [7]: Active; inhibition [8]: Active
7 | COc1ccc2[nH]c3c(c2c1)CCN(C(=O)c1ccc([N+](=O)[O-])cc1)C3c1ccccc1 (stereo unspecified) | 25.5 | 6.18 | 58.1 | 
8 | COc1ccc2[nH]c3c(c2c1)CCN(C(=O)c1ccccc1)C3c1ccc(C)cc1 (stereo unspecified) | 17.4 | 22.2 | 6.45 | 
9 | COc1ccc2[nH]c3c(c2c1)CCN(C(=O)c1ccccc1)C3c1cccc(Br)c1 (stereo unspecified) | 11.9 | 40.8 | 3.24 | 
10 | COc1ccc2[nH]c3c(c2c1)CCN(C(=O)c1ccccc1)C3c1ccccc1Cl (stereo unspecified) | 27.2 | > 100 | 6.73 | 
11 | COc1ccc2[nH]c3c(c2c1)CCN(C(=O)c1cccc(F)c1)C3c1ccccc1 (stereo unspecified) | 9.27 | 3.28 | 4.8 | 
12 | COc1cccc(C(=O)N2CCc3c([nH]c4ccc(OC)cc34)C2c2ccc(Cl)c(Cl)c2)c1 (stereo unspecified) | 13.6 | 0.68 | 1.97 | 
13 | COc1ccc2[nH]c3c(c2c1)CCN(C(=O)CCc1ccccc1)C3c1ccc(Cl)c(Cl)c1 (single isomer, unassigned; (+)) |  |  |  | IC50 ([1]; epithelial cell): 0.65 µM; IC50 ([2]; epithelial cell): 0.042 µM; IC50 ([3]; epithelial cell): 0.13 µM
14 | CC(C)C1c2[nH]c3ccccc3c2CCN1C(=O)c1ccccc1 (stereo unspecified) | > 100 | > 100 | > 100 | 
15 | O=C(c1ccccc1)N1CCc2c([nH]c3ccccc23)C1c1ccccc1 (stereo unspecified) | > 100 | 51.2 | 57.9 | 
16 | COc1ccc(C(=O)N2CCc3c([nH]c4ccc(OC)cc34)C2c2ccccc2)cc1 (stereo unspecified) | 11.8 | 2.81 | 6.14 | 

Row | Structure (SMILES) | IC50 ([1]; Homo sapiens, Epithelial cell) [µM] | IC50 ([2]; Homo sapiens, Epithelial cell) [µM] | IC50 ([3]; Homo sapiens, Epithelial cell) [µM] | also measured
17 | COc1ccc2[nH]c3c(c2c1)CCN(C(=O)CCc1ccccc1)C3c1ccc(Cl)c(Cl)c1 (stereo in doubt; 45) |  |  |  | Activity (HCT-116 [9]): Active; inhibition [4]: Active; inhibition [5]: Active; Activity (HCT-116 [10]): Active; Activity (HCT-116 [11]): Active; inhibition [6]: Active; inhibition [7]: Active; inhibition [8]: Active; Activity (HCT-116 [12]): Active; Activity (HCT-116 [13]): Active; Activity (Mus musculus): Active; Activity (HCT-116 [14]): Dose-Dependent Effect
18 | COc1ccc2[nH]c3c(c2c1)CCN(C(=O)c1ccccc1)C3c1ccc(Cl)c(Cl)c1 (stereo unspecified) | 1.66 | 0.59 | 0.54 | inhibition [4]: Active; inhibition [5]: Active; inhibition [6]: Active; inhibition [7]: Active; inhibition [8]: Active
19 | COc1ccc2[nH]c3c(c2c1)CCN(C(=O)c1ccc(Cl)cc1)C3c1ccccc1 (stereo unspecified) | 2.15 | 1.11 | 5.56 | 
20 | COc1ccc2[nH]c3c(c2c1)CCN(C(=O)c1ccccc1)C3c1ccc(F)c(F)c1 (stereo unspecified) | 30.2 | 31 | 2.65 | 
21 | COc1ccc2[nH]c3c(c2c1)CCN(C(=O)c1ccccc1F)C3c1ccccc1 (stereo unspecified) | 18.7 | 62.4 | 6.18 | 
22 | COc1ccc2[nH]c3c(c2c1)CCN(C(=O)CCc1ccccc1F)C3c1ccccc1 (stereo unspecified) | 2.45 | 0.27 | 7.76 | 
23 | COc1ccc2[nH]c3c(c2c1)CCN(C(=O)c1ccc(F)cc1)C3c1ccccc1 (stereo unspecified) | 12.7 | 1.24 | 1.73 | 
24 | COc1ccc2[nH]c3c(c2c1)CCN(C(=O)CCc1ccccc1)C3c1ccc(Cl)c(Cl)c1 (single isomer, unassigned; (-)) |  |  |  | IC50 ([1]; epithelial cell): 16.1 µM; IC50 ([2]; epithelial cell): > 50 µM; IC50 ([3]; epithelial cell): 17.7 µM
25 | CC[C@@]1(O)C(=O)OCc2c1cc1n(c2=O)Cc2cc3ccccc3nc2-1 [CAMPTOTHECIN] | 0.045 | 0.075 | 0.01 | 
26 | COc1ccc2[nH]c3c(c2c1)CCN(C(=O)c1ccccc1)C3c1ccccc1 (stereo unspecified) | 5.29 | 1.48 | 2.53 | 
27 | O=C(c1ccccc1)N1CCc2c([nH]c3ccc(O)cc23)C1c1ccccc1 (stereo unspecified) | 19.3 | > 100 | 20.9 | 
28 | COc1cc([C@@H]2c3cc4c(cc3[C@@H](O[C@@H]3O[C@@H]5CO[C@@H](C)O[C@H]5[C@H](O)[C@H]3O)[C@H]3COC(=O)[C@H]23)OCO4)cc(OC)c1O |  |  |  | inhibition [4]: Active; inhibition [5]: Active; inhibition [7]: Active
29 | O=C(c1cccc(F)c1)N1CCc2c([nH]c3ccccc23)C1c1ccccc1 (stereo unspecified) | > 100 | 57.6 | 32.5 | 
30 | COc1ccc(C(=O)N2CCc3c([nH]c4ccc(OC)cc34)C2c2ccc(Cl)c(Cl)c2)cc1 (stereo unspecified) | 44.6 | 1.08 | 4.28 | 
31 | O=C(c1ccccc1)N1CCc2c([nH]c3ccccc23)C1 | > 100 | 45.4 | 21.4 | 
